Laboratory results taken from ChEMBL document CHEMBL1125780, “Monovalent sialosides that bind tightly to influenza A virus” (J Med Chem, 1991).

Biological target: Hemagglutinin (Influenza A virus (strain A/X-31 H3N2)) (UniProt P03438)
Assay: Inhibition of influenza A, strain X-31, induced hemagglutinination of chicken erythrocytes
Format: functional
Settings: Influenza A virus (A/X-31(H3N2))
Method in brief: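 Binding affinities come from hemagglutination inhibition with adult chicken red blood cells. Each is reported as a relative affinity against methyl α-sialoside (Neu5Acα2Me), whose affinity is set at 1.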

Sequence of Hemagglutinin (Influenza A virus (strain A/X-31 H3N2)) (P03438 whole entry): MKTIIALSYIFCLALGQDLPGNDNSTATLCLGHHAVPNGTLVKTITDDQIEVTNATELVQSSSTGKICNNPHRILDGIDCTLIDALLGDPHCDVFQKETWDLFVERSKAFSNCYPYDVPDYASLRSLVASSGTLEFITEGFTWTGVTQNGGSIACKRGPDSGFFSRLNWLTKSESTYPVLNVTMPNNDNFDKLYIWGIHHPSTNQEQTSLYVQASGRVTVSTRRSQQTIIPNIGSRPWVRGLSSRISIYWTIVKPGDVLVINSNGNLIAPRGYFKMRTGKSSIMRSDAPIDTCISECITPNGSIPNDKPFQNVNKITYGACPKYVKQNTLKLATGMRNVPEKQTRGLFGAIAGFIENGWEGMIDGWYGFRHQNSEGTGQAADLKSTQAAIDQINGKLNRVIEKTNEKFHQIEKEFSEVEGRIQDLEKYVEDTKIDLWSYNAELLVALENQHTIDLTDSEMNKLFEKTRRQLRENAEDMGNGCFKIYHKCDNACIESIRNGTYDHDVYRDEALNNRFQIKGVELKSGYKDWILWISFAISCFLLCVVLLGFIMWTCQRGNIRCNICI

Q: `CC(=O)NC1C(O)CC(OCCCCCCC(=O)NCc2cc3ccccc3c3ccccc23)(C(=O)O)OC1[C@H](O)[C@H](O)CO` (some centres undefined) was tested. Which Relative affinity did it give?
A: 64

Q: With `CC(=O)NC1C(O)CC(OCCCCC(=O)NCc2cccc(C(=O)O)c2)(C(=O)O)OC1[C@H](O)[C@H](O)CO` (some centres undefined) as the compound, how does the Relative affinity read?
A: 16

Q: With `CC(=O)NC1C(O)CC(OCCCCCCC(=O)NCc2ccccc2)(C(=O)O)OC1[C@H](O)[C@H](O)CO` (some centres undefined) as the compound, how does the Relative affinity read?
A: 16

Q: With `CC(=O)NC1C(O)CC(OCCCCCCC(=O)NCc2cccc3ccccc23)(C(=O)O)OC1[C@H](O)[C@H](O)CO` (some centres undefined) as the compound, how does the Relative affinity read?
A: 64

Q: How did the Relative affinity turn out when `CC(=O)NC1C(O)CC(OCCCCC(=O)NNS(=O)(=O)c2cccc3c(N(C)C)cccc23)(C(=O)O)OC1[C@H](O)[C@H](O)CO` (some centres undefined) was run?
A: 4

Q: With `CC(=O)NC1C(O)CC(OCCC(=O)NCc2cccc3ccccc23)(C(=O)O)OC1[C@H](O)[C@H](O)CO` (some centres undefined) as the compound, how does the Relative affinity read?
A: 8

Q: Which Relative affinity does the source give for `CC(=O)NC1C(O)CC(OCCCCC(=O)NCc2cccc3ccccc23)(C(=O)O)OC1[C@H](O)[C@H](O)CO` (some centres undefined) here?
A: 32

Q: With `CC(=O)NC1C(O)CC(OCCCCC(=O)NCc2ccccc2)(C(=O)O)OC1[C@H](O)[C@H](O)CO` (some centres undefined) as the compound, how does the Relative affinity read?
A: 8

Q: How did the Relative affinity turn out when `CC(=O)NC1C(O)CC(OCCCCC(=O)NCc2ccc3ncccc3c2)(C(=O)O)OC1[C@H](O)[C@H](O)CO` (some centres undefined) was run?
A: 8

Q: With `CC(=O)NC1C(O)CC(OCCCCC(=O)NCCNC(=O)OCc2ccccc2)(C(=O)O)OC1[C@H](O)[C@H](O)CO` (some centres undefined) as the compound, how does the Relative affinity read?
A: 4

Q: With `CC(=O)NC1C(O)CC(OCCCCCCCCC(=O)NCc2cccc3ccccc23)(C(=O)O)OC1[C@H](O)[C@H](O)CO` (some centres undefined) as the compound, how does the Relative affinity read?
A: 16

Q: For `CNC(=O)CCCCOC1(C(=O)O)CC(O)C(NC(C)=O)C([C@H](O)[C@H](O)CO)O1` (some centres undefined), which Relative affinity is on record?
A: 1

Q: With `CC(=O)NC1C(O)CC(OCCCCC(=O)NCc2cc3ccccc3c3ccccc23)(C(=O)O)OC1[C@H](O)[C@H](O)CO` (some centres undefined) as the compound, how does the Relative affinity read?
A: 32

Q: For `CC(=O)NC1C(O)CC(OCCCCCCCCC(=O)NCc2ccccc2)(C(=O)O)OC1[C@H](O)[C@H](O)CO` (some centres undefined), which Relative affinity is on record?
A: < 8
